Results as given in ChEMBL document CHEMBL1123137 (J Med Chem, 1985).

Experiments:
[1] = HPLC capacity factor (k'); format: ADME
[2] = molecular target: Adenosine receptor A2a (Canis lupus familiaris) (UniProt P11617); assay: Molar potency ratio was evaluated
Albumin = Albumin (Bos taurus, UniProt P02769); assay: Serum albumin binding; settings: cattle
Summary of the method: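 Affinity for bovine serum albumin measured by Hummel–Dreyer method adapted for HPLC. Samples of BSA (0.25–2 g/dL) with 25 μM analogue in 0.1 M NaH2PO4, pH 7.4, were applied to an Aquapore OH-100 column equilibrated with 25 μM analogue in the same buffer. Effluent absorbance was read at 254 nm. Duplicate estimates were made at each of two BSA concentrations, usually 1 and 2 g/dL.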

[3] = Ionisation constant (pKa); format: physicochemical

Sequence of Adenosine receptor A2a (Canis lupus familiaris) (P11617 whole entry, looked up): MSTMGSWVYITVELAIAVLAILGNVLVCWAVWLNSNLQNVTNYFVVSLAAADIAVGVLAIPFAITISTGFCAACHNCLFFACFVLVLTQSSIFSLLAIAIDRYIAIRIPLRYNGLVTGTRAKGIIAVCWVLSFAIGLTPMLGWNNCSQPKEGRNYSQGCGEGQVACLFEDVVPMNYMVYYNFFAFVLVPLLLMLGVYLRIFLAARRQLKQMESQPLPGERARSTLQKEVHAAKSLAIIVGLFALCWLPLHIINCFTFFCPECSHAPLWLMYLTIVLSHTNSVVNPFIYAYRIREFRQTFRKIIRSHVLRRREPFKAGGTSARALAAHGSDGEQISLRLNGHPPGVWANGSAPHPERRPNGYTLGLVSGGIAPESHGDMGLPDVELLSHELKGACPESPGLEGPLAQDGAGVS
Sequence of Albumin (P02769 whole entry): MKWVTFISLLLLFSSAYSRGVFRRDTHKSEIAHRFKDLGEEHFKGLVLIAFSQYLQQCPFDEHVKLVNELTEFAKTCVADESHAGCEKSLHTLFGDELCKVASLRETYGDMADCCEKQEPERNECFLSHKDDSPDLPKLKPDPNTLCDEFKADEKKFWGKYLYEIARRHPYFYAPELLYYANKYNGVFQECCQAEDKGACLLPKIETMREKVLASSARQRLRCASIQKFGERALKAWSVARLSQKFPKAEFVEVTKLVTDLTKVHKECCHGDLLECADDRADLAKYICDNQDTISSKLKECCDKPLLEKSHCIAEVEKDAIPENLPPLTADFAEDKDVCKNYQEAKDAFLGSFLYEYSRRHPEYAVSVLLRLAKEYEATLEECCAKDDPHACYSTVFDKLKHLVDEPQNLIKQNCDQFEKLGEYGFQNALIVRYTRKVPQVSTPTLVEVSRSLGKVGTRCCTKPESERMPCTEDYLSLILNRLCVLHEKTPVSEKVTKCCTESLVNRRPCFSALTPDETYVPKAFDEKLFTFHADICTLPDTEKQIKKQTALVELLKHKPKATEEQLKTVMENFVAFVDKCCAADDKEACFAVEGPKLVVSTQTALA

SMILES | k' [1] | MPR [2] | Amount bound (Albumin) [M/g] | pKa [3]
CCCC(C)Nc1ncnc2c1ncn2C1O[C@H](CO)[C@@H](O)[C@H]1O (some centres undefined) | 2.38 | 1.1 | – | –
CN(C)c1ncnc2c1ncn2[C@@H]1O[C@H](CO)[C@@H](O)[C@H]1O | – | 0.001 | – | –
OC[C@H]1O[C@@H](n2cnc3/c(=N\O)[nH]cnc32)[C@H](O)[C@@H]1O | – | 0.16 | – | –
CC[C@@H](CO)Nc1ncnc2c1ncn2[C@@H]1O[C@H](CO)[C@@H](O)[C@H]1O | 0.52 | 0.12 | – | –
CC(C)C(Nc1ncnc2c1ncn2C1O[C@H](CO)[C@@H](O)[C@H]1O)C(C)C (some centres undefined) | 1 | 0.75 | 2.97 | –
OCCNc1ncnc2c1ncn2C1O[C@H](CO)[C@@H](O)[C@H]1O (some centres undefined) | 0.14 | 0.14 | 0.53 | –
CC(C)(Cc1ccccc1)Nc1ncnc2c1ncn2C1O[C@H](CO)[C@@H](O)[C@H]1O (some centres undefined) | 7.43 | 0.011 | – | –
CC(C)(C)CNc1ncnc2c1ncn2C1O[C@H](CO)[C@@H](O)[C@H]1O (some centres undefined) | 2.5 | 0.064 | – | –
OC[C@H]1O[C@@H](n2cnc3c(NC4CC5CCC4C5)ncnc32)[C@H](O)[C@@H]1O (stereo in doubt; 57) [listing 1 of 2 here] | 2.63 | – | – | –
C[C@H](Nc1ncnc2c1ncn2[C@@H]1O[C@H](CO)[C@@H](O)[C@H]1O)c1ccccc1 | 1.89 | 0.2 | – | –
OC[C@H]1O[C@@H](n2cnc3c(NC4CCCCC4)ncnc32)[C@H](O)[C@@H]1O | 2.12 | – | 1.3 | –
CCCCNc1ncnc2c1ncn2[C@@H]1O[C@H](CO)[C@@H](O)[C@H]1O | 1.59 | 0.38 | 1.06 | –
CC(CC1CCCCC1)Nc1ncnc2c1ncn2C1O[C@H](CO)[C@@H](O)[C@H]1O (some centres undefined) | 8.92 | 0.15 | 19.3 | –
CC[C@H](C)Nc1ncnc2c1ncn2C1O[C@H](CO)[C@@H](O)[C@H]1O (single isomer, unassigned) | 0.96 | 2.6 | 0.53 | –
NCCNc1ncnc2c1ncn2C1O[C@H](CO)[C@@H](O)[C@H]1O (some centres undefined) | 0.11 | 0.072 | – | –
C[C@H](Cc1ccccc1)Nc1ncnc2c1ncn2[C@@H]1O[C@H](CO)[C@@H](O)[C@H]1O [(R)-PIA] | 2.57 | – | – | 3.4
C[C@@H](CCc1ccccc1)Nc1ncnc2c1ncn2[C@@H]1O[C@H](CO)[C@@H](O)[C@H]1O | 6.47 | 0.05 | – | –
OC[C@H]1OC(n2cnc3c(NC(Cc4ccccc4)Cc4ccccc4)ncnc32)[C@H](O)[C@@H]1O (some centres undefined) | 14.83 | 0.33 | – | –
OC[C@H]1O[C@@H](n2cnc3c(NC4CCC4)ncnc32)[C@H](O)[C@@H]1O | 0.2 | 1.6 | – | –
OC[C@H]1OC(n2cnc3c(NCC4CC4)ncnc32)[C@H](O)[C@@H]1O (some centres undefined) | 0.71 | 0.58 | – | –
OC[C@H]1O[C@@H](n2cnc3c(NC4CC5CCC4C5)ncnc32)[C@H](O)[C@@H]1O (stereo in doubt; 58) [listing 1 of 2 here] | 2.64 | – | 2.09 | –
OC[C@H]1O[C@@H](n2cnc3c(Cl)ncnc32)[C@H](O)[C@@H]1O | – | 0.023 | – | –
CC(C)(C)CCNc1ncnc2c1ncn2C1O[C@H](CO)[C@@H](O)[C@H]1O (some centres undefined) | 4.71 | 0.084 | – | –

SMILES | k' [1] | MPR [2] | Amount bound (Albumin) [M/g] | pKa [3]
CCC(CNc1ncnc2c1ncn2C1O[C@H](CO)[C@@H](O)[C@H]1O)c1ccccc1 (some centres undefined) | 5.89 | 3.3 | – | –
OC[C@H]1O[C@@H](n2cnc3/c(=N\OCc4ccccc4)[nH]cnc32)[C@H](O)[C@@H]1O | 1.04 | 0.42 | – | –
COc1ncnc2c1ncn2[C@@H]1O[C@H](CO)[C@@H](O)[C@@H]1O | 0.16 | 0.004 | – | –
OC[C@H]1O[C@@H](n2cnc3c(N[C@@H]4C[C@H]4c4ccccc4)ncnc32)[C@H](O)[C@@H]1O | 2.43 | 0.31 | – | –
CCCNc1ncnc2c1ncn2C1O[C@H](CO)[C@@H](O)[C@H]1O (some centres undefined) | 0.57 | 0.64 | – | –
CC[C@@H](C)Nc1ncnc2c1ncn2[C@@H]1O[C@H](CO)[C@@H](O)[C@H]1O | 0.89 | 0.88 | 0.36 | 3.7
Cc1ncnc2c1ncn2[C@@H]1O[C@H](CO)[C@@H](O)[C@H]1O | – | 0.007 | – | –
C[C@@H](CO)Nc1ncnc2c1ncn2C1O[C@H](CO)[C@@H](O)[C@H]1O (some centres undefined) | 0.28 | 0.098 | – | –
OC[C@H]1O[C@@H](n2cnc3c(NO)ncnc32)[C@H](O)[C@@H]1O | 0.16 | – | – | –
CCCCCNc1ncnc2c1ncn2[C@@H]1O[C@H](CO)[C@@H](O)[C@H]1O | 3.08 | 0.36 | – | –
C[C@@H](CNc1ncnc2c1ncn2[C@@H]1O[C@H](CO)[C@@H](O)[C@H]1O)c1ccccc1 | 2.89 | 2.4 | – | –
CNc1ncnc2c1ncn2[C@@H]1O[C@H](CO)[C@@H](O)[C@H]1O | 0.07 | 0.05 | – | –
OC[C@H]1O[C@@H](n2cnc3c(NC4CC5CCC4C5)ncnc32)[C@H](O)[C@@H]1O (stereo in doubt; 57) [listing 2 of 2 here] | – | 0.54 | – | –
CC[C@H](CO)Nc1ncnc2c1ncn2[C@@H]1O[C@H](CO)[C@@H](O)[C@H]1O | 0.4 | 0.77 | – | –
C[C@@H](Nc1ncnc2c1ncn2[C@@H]1O[C@H](CO)[C@@H](O)[C@H]1O)[C@H](O)c1ccccc1 | 0.96 | 1.8 | – | –
C[C@@H](Nc1ncnc2c1ncn2[C@@H]1O[C@H](CO)[C@@H](O)[C@H]1O)[C@@H](O)c1ccccc1 | 1.32 | 2.9 | – | –
OC[C@H]1O[C@@H](n2cnc3c(NCCc4ccccc4)ncnc32)[C@H](O)[C@@H]1O | 1.77 | 2 | – | 3.6
CCCCC(C)Nc1ncnc2c1ncn2C1O[C@H](CO)[C@@H](O)[C@H]1O (some centres undefined) | 4.46 | 0.56 | – | –
CCCCCCC(C)Nc1ncnc2c1ncn2C1O[C@H](CO)[C@@H](O)[C@H]1O (some centres undefined) | 16.88 | 0.052 | – | –
CCCCCC(C)Nc1ncnc2c1ncn2C1O[C@H](CO)[C@@H](O)[C@H]1O (some centres undefined) | 8.54 | 0.31 | – | –
C[C@@H](Cc1ccccc1)Nc1ncnc2c1ncn2[C@@H]1OC(CO)[C@@H](O)[C@H]1O (single isomer, unassigned) | 2.61 | – | – | –
CCC(CC)Nc1ncnc2c1ncn2C1O[C@H](CO)[C@@H](O)[C@H]1O (some centres undefined) | 1.64 | 4 | 0.78 | 3.3
OC[C@H]1O[C@@H](n2cnc3c(NC4CCCCCC4)ncnc32)[C@H](O)[C@@H]1O | 4.04 | 0.18 | 3.4 | –

SMILES | k' [1] | MPR [2] | Amount bound (Albumin) [M/g] | pKa [3]
CC(C)CNc1ncnc2c1ncn2C1O[C@H](CO)[C@@H](O)[C@H]1O (some centres undefined) | 1 | 0.75 | 0.74 | –
CC1(Nc2ncnc3c2ncn3C2O[C@H](CO)[C@@H](O)[C@H]2O)CCCC1 (some centres undefined) | 5.02 | 0.033 | – | –
OC[C@H]1OC(n2cnc3c(NCC4CCCCC4)ncnc32)[C@H](O)[C@@H]1O (some centres undefined) | 4.67 | 0.14 | 7.1 | –
OC[C@H]1O[C@@H](n2cnc3c(NC4CCCC4)ncnc32)[C@H](O)[C@@H]1O [N6-CYCLOPENTYLADENOSINE] | 1.25 | 1.8 | – | –
C[C@H](CCc1ccccc1)Nc1ncnc2c1ncn2[C@@H]1O[C@H](CO)[C@@H](O)[C@H]1O | 6.11 | 0.19 | – | –
OC[C@H]1O[C@@H](n2cnc3cncnc32)[C@H](O)[C@@H]1O | – | 0.023 | – | –
OC[C@H]1OC(n2cnc3c(NC(C4CC4)C4CC4)ncnc32)[C@H](O)[C@@H]1O (some centres undefined) | 2.68 | 1.5 | – | –
OC[C@H]1O[C@@H](n2cnc3c(NC4CC5CCC4C5)ncnc32)[C@H](O)[C@@H]1O (stereo in doubt; 58) [listing 2 of 2 here] | – | 0.55 | – | –
NNc1ncnc2c1ncn2[C@@H]1O[C@H](CO)[C@@H](O)[C@H]1O | 0.14 | 0.046 | – | –
OC[C@H]1OC(n2cnc3c(NCC(O)c4ccccc4)ncnc32)[C@H](O)[C@@H]1O (some centres undefined) | 0.79 | 1.4 | – | –
C[C@H](CNc1ncnc2c1ncn2[C@@H]1O[C@H](CO)[C@@H](O)[C@H]1O)c1ccccc1 | 3 | 3 | – | –
CCNc1ncnc2c1ncn2C1O[C@H](CO)[C@@H](O)[C@H]1O (some centres undefined) | 0.29 | 0.15 | – | –
CN(Nc1ncnc2c1ncn2C1O[C@H](CO)[C@@H](O)[C@H]1O)c1ccccc1 (some centres undefined) | 0.93 | 1.8 | – | –
CC(C)Nc1ncnc2c1ncn2[C@@H]1O[C@H](CO)[C@@H](O)[C@H]1O | 0.54 | 0.71 | 0.41 | –
CCCCCCNc1ncnc2c1ncn2C1O[C@H](CO)[C@@H](O)[C@H]1O (some centres undefined) | 5.88 | 0.2 | – | –
OC[C@H]1OC(n2cnc3c(NCCC4CCCCC4)ncnc32)[C@H](O)[C@@H]1O (some centres undefined) | 8.92 | 0.04 | – | –
OC[C@H]1O[C@@H](n2cnc3c(NC4CC4)ncnc32)[C@H](O)[C@@H]1O | 0.2 | 0.38 | – | –
OC[C@H]1O[C@@H](n2cnc3c(N[C@H]4C[C@@H]4c4ccccc4)ncnc32)[C@H](O)[C@@H]1O | 2.36 | 0.7 | – | –
CCCC(CCC)Nc1ncnc2c1ncn2C1O[C@H](CO)[C@@H](O)[C@H]1O (some centres undefined) | 5.57 | 0.81 | 7.1 | –
C#CCNc1ncnc2c1ncn2C1O[C@H](CO)[C@@H](O)[C@H]1O (some centres undefined) | 0.21 | 0.23 | – | –
OC[C@H]1O[C@@H](n2cnc3c(NC4C5CCC4CC5)ncnc32)[C@H](O)[C@@H]1O (some centres undefined) | 3.5 | 0.39 | – | –
C=CCNc1ncnc2c1ncn2[C@@H]1O[C@H](CO)[C@@H](O)[C@H]1O | 0.36 | 0.23 | – | –
C[C@@H](Nc1ncnc2c1ncn2[C@@H]1O[C@H](CO)[C@@H](O)[C@H]1O)c1ccccc1 | 1.64 | 0.52 | – | 3.3
